In the library only some 3.5% were active in any assay of this set; here they are far more common.
RGS4 act: RGS4 potentiators or activators, primary screen, cell-based, HEK293 M3R inducible RGS4, calcium flux. 310,000 tested, 0.92% active. B-score at 10 µM. carbachol calcium flux Fluo4; active compounds read low. AID 463111, 2010;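 active means B-score of the integrated calcium signal more than 4 SD below the library mean, with starting fluorescence not abnormally high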;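 further: negative B-score means reduced calcium response which marks RGS4 activation or potentiation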
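test system = HEK293 cells with stable M3R and inducible RGS4 | schedule = recording 10 s baseline at 1 Hz, 100 s post-agonist | technique = Fluo4-AM (2 µM) calcium-flux fluorescence, kinetic read | measure = Agonist-evoked peak-minus-minimum fluorescence over baseline, integrated ratio, B score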
RGS4 inh: RGS4 inhibitors, primary screen, cell-based, HEK293 M3R inducible RGS4, calcium flux; Regulator of G-protein signaling 4 (Homo sapiens), P49798; Fluo-4 calcium flux; active compounds read high; triggered by carbachol at its EC20; B-score at 10 µM; 310,000 tested, 0.45% active; AID 463165, 2010;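 active means B-score, a plate-corrected calcium signal, over three deviations above library mean, with baseline fluorescence within five deviations of library mean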;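 further: RGS4 expression induced by doxycycline in cells with stable M3 receptor; B-score is computed from the integrated fluorescence ratio over baseline after carbachol; higher B-score means a larger calcium signal and so more RGS4 inhibition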
Target sequence (P49798 whole entry, looked up): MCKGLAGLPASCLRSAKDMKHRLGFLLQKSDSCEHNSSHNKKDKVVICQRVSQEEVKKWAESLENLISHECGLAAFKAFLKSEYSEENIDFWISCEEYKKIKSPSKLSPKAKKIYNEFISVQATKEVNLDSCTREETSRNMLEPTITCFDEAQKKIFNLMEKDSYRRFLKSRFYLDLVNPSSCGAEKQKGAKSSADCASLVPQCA
MrgX1 allo act: positive allosteric modulators of MrgX1, primary screen, HEK293 cells, Fluo-4 calcium flux; 310,000 tested, 0.63% active; Mas-related G-protein coupled receptor member X1 (Homo sapiens), Q96LB2; B-score at 10 µM; AID 588675, 2011; FDSS; active compounds read high;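 active means plate-corrected calcium response at least 3 library SD above typical, normal starting fluorescence, not activating the receptor alone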;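 further: compound read alongside a low EC10 to EC30 dose of BAM8-22 agonist; peak minus trough fluorescence over baseline measured at the second addition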
Target sequence (Q96LB2 whole entry, looked up): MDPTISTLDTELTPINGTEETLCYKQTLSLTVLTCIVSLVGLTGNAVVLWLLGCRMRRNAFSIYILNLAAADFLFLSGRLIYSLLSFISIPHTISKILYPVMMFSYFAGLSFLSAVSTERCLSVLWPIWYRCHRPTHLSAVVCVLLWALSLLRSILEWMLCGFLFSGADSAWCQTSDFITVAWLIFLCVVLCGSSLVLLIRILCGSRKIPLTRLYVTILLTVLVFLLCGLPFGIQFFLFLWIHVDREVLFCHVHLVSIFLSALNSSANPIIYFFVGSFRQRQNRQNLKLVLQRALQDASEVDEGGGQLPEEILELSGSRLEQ
MrgX1 antag: antagonists of human MrgX1 receptor, primary screen, HEK293 cells, Fluo-4 calcium flux. Mas-related G-protein coupled receptor member X1 (Homo sapiens), Q96LB2. BAM8-22 antagonism; active compounds read low. B-score at 10 µM. 310,000 tested, 1.3% active. AID 588676, 2011;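 active means calcium-response B-score plate-corrected more than 3 library SD below zero, starting fluorescence within 5 deviations, no agonist response on first addition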;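 further: peak minus trough fluorescence over baseline after final BAM8-22 challenge near maximal dose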
MrgX1 ag: agonists of human MrgX1 receptor, primary screen, HEK293 cells, Fluo-4 calcium flux | Mas-related G-protein coupled receptor member X1 (Homo sapiens), Q96LB2 | 310,000 tested, 0.44% active | B-score at 10 µM | Fluo-4 calcium fluorescence, agonist mode; active compounds read high | AID 588627, 2011;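 active means calcium response B-score plate-corrected fluorescence ratio at least 3 library SD, with starting fluorescence B-score inside 5 SD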
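times = overnight plating, then 30 min 37 °C plus 30 min room-temperature dye loading | assay system = stable human MrgX1 HEK293 cell line | input = fifteen thousand cells per well | signal = kinetic calcium dye fluorescence, Fluo-4 NW | dosing = compound delivered in addition one of three | read-out = B-scored fluorescence response ratio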
RGS4 block valid: enhanced carbachol calcium response, M3R/RGS4 cells, RGS4 inhibitor project, cell-based, validation screen, HEK293 M3R/RGS4, calcium flux; 1,700 tested, 65% active; shares compounds with RGS4 inh; calcium response, % at 10 µM; AID 492999, 2010; carbachol calcium Fluo-4 fluorescence; carbachol added at its EC20; 0 = buffer wells, 100 = carbachol control;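 active means duplicate-averaged calcium response above the buffer-only control mean plus 5 SD of those controls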;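 further: integrated fluorescence ratio F max minus min over baseline F0; higher response in RGS4-induced cells means RGS4 inhibition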
M3R Ca ctr: carbachol calcium response in non-induced M3R cells, confirmation, counter-screen for RGS4 inhibitor project, cell-based, HEK293 M3R | carbachol calcium Fluo-4; submaximal (EC20) carbachol stimulus; buffer wells 0%, carbachol control wells 100% | shares compounds with RGS4 inh | activity (percent), % at 10 µM | 1,900 tested, 20% active; call rule not given here;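 further: RGS4 induction absent so cells express M3R without RGS4; higher means more calcium signal and flags a non-specific hit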
M3R basal Ca ctr: second RGS4 inhibitor counter-screen in uninduced cells lacking carbachol; shares compounds with RGS4 inh; HEK293 M3R/RGS4 non-induced, Fluo-4 calcium, no carbachol; normalised: buffer wells 0%, carbachol wells 100%; calcium response (agonist-mode artifact), % at 10 µM; 1,900 tested, 22% active;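 active means duplicate-averaged calcium rise in uninduced cells above buffer wells' mean plus 5 SD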
The depositor's hits bear a star; i = inactive; · = no result given.

SMILES | RGS4 act | RGS4 inh | MrgX1 allo act | MrgX1 antag | MrgX1 ag | RGS4 block valid | M3R Ca ctr | M3R basal Ca ctr
COc1ccc(/C=C2/C(=O)N(c3ccccc3)N=C2C)cc1OC | i | i | i | i | i | i | i | i
O=C(O)c1ccc(-c2nc(-c3ccc(Cl)cc3Cl)cs2)cc1 | i | i | i | i | i | · | · | ·
COC(=O)N1CCCc2cc(C)ccc21 | i | i | i | i | i | · | · | ·
CC(Sc1nc(N)cc(=O)[nH]1)C(=O)Nc1nc2c(s1)CCCC2 (configuration not stated) | i | i | i | i | i | · | · | ·
CN(C)c1ccc(/C=C(\NC(=O)c2ccccc2)C(=O)NCc2ccncc2)cc1 | i | i | i | i | i | · | · | ·
NC(=O)c1sc2nc(-c3cccs3)ccc2c1N | i | i | i | i | i | · | · | ·
CCOC(=O)C(CC(=O)O)=C(c1ccccc1)c1ccccc1 | i | i | i | i | i | · | · | ·
COc1cc(C=C(C(C)=O)C(C)=O)ccc1O | i | 5.4* | i | i | i | 6.0%* | i | i
COc1ccc(N2CCN(C(=O)CNC(=O)c3ccccc3Cl)CC2)cc1 | i | i | i | i | i | · | · | ·
Cc1cc(N)n2ncc(-c3ccc(Cl)cc3)c2n1 | i | 5.1* | i | i | i | 17%* | i | i
Cc1ccc(C(=O)N/C(=C\c2ccccc2)C(=O)NCc2cccnc2)cc1 | i | i | i | i | i | i | i | i
Nc1nc[nH]c(=O)c1N=Cc1ccccc1 | i | i | i | i | i | · | · | ·
Cc1ccc2oc(C(=O)N3CCN(Cc4nccn4C)CC3)c(C)c2c1 | i | i | i | i | i | · | · | ·
CN(CC(=O)Nc1ccc(S(=O)(=O)N2CCCC2)cc1)CC(=O)Nc1cccc(F)c1 | i | i | i | i | i | · | · | ·
COc1ccccc1NC(=O)/C(C#N)=C/c1ccncc1 | i | i | i | i | i | · | · | ·
Cc1ccc(NC(=O)CCCC(=O)O)c(-c2nc3ccccc3[nH]c2=O)c1 | i | i | i | i | i | · | · | ·
COc1ccc2c(c1OC)C(=O)OC2Nc1nc(-c2ccc(-c3ccccc3)cc2)cs1 (configuration not stated) | i | i | i | i | i | i | i | 8.0%*
COc1ccc(Br)cc1CN1CCN(S(=O)(=O)Cc2ccccc2)CC1 | i | 28* | i | i | i | i | i | i
O=C(c1ccc(COCC(F)(F)F)o1)N1CCCCCC1 | i | i | i | i | i | · | 38%* | i
Cc1ccc2oc(=O)c3cc(C(=O)NCCCN4CCCCCC4)sc3c2c1 | i | i | i | i | i | · | · | ·
COc1ccc2c(c1)C(=NNc1ccc(C(=O)O)cc1)c1cc(OC)ccc1-2 | i | 6.7* | i | i | i | 22%* | i | i
Cc1ccc(NC(=O)OCc2cc(-c3ccccc3)on2)cc1 | i | i | i | i | i | i | i | i
COc1cc2c(cc1OC)C(c1ccccc1[N+](=O)[O-])N(C(C)=O)CC2 (configuration not stated) | i | i | i | i | i | · | · | ·
CC(=O)Nc1ccc(S(=O)(=O)N(C)CC(=O)OCC(=O)c2cc(C)n(-c3ccc4c(c3)OCO4)c2C)cc1 | i | i | i | i | i | · | · | ·
CC(=O)Nc1ccc(Nc2cc(C(C)C)nc3c(-c4ccccc4)c(C)nn23)cc1 | i | 7.2* | i | i | i | 41%* | 60%* | i
SMILES | RGS4 act | RGS4 inh | MrgX1 allo act | MrgX1 antag | MrgX1 ag | RGS4 block valid | M3R Ca ctr | M3R basal Ca ctr
COCCCNC(=O)CN1C(=O)COc2ccc(S(=O)(=O)N3CCOCC3)cc21 | i | i | i | i | i | i | i | i
Cc1ccc(-c2nn(-c3ccccc3)cc2/C=N/n2c(-c3ccncc3)n[nH]c2=S)cc1 | i | i | i | i | i | i | i | i
COc1cc(C(=O)Nc2cccc3cccnc23)cc(OC)c1OC | i | i | i | i | i | i | i | i
CC(=O)C1=C(O)C(=O)N(c2cc(C(C)(C)C)on2)C1c1ccc(C(C)C)cc1 (configuration not stated) | i | i | i | i | i | i | i | 56%*
CC(=O)Nc1cccc(C(=O)/C=C/c2ccc(Br)cc2)c1 | i | 7.2* | i | i | i | i | i | i
CC(=O)Nc1ccc(NC(=O)C2CCCCN2S(=O)(=O)c2ccc(C(C)(C)C)cc2)cc1 (configuration not stated) | i | i | i | i | i | · | · | ·
CNc1nc(N)c([N+](=O)[O-])c(Nc2cccc(Cl)c2)n1 | i | 15* | i | i | i | 10%* | 34%* | 10%*
CCOC(=O)c1[nH]c(C)c(C(=O)/C=C/c2ccc(C(=O)O)cc2)c1C | i | i | i | i | i | · | · | ·
NC(=O)CSc1nnc(COc2ccccc2)n1Cc1ccco1 | i | i | i | i | i | · | · | ·
OCCN1CCN(CC/C=C2/c3ccccc3CSc3ccccc32)CC1 | i | i | i | i | i | · | · | ·
CCc1ccc2c(c1)c(N=NC1=NC(=O)CS1)c(O)n2C | i | i | i | i | i | · | i | i
Nc1nc(Cl)cc(N2CCC(c3cc(-c4ccc(Cl)cc4Cl)n[nH]3)CC2)n1 | i | 7.3* | i | i | i | 16%* | i | i
Cc1ccc(F)c(CNC(=O)C2CCC(=O)N(Cc3ccccn3)C2)c1F (configuration not stated) | i | i | i | i | i | · | · | ·

Screens: PubChem BioAssay, Johns Hopkins Ion Channel Center
